Activity calls are given as the source filed them. The rule behind the calls is not given here.

The test system of assay [1] is Phytophthora capsici. Put plainly: Antifungal activity against Phytophthora capsici in pepper plants assessed as decrease in Phytophthora blight disease at 100 ug/ml. The format is functional, organism-based. Summed up: (§1)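 Pepper plants raised at 28 °C with 16 h light per day. Antibiotic in methanol, diluted, was sprayed onto plants at first-branch stage 1 day before inoculation. Stems were slit 1 cm above soil and covered with cotton soaked in 1 × 105 zoospores mL-1 P. capsici, then taped. Disease was rated daily on a 0–5 severity scale; values are means of 10 plants per treatment.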

For assay [2], the system named is Phytophthora capsici. Put plainly: Antifungal activity against Phytophthora capsici in pepper plants assessed as decrease in Phytophthora blight disease at 50 ug/ml. Type of assay: functional, organism-based. An outline of the steps:
as §1

With `COCC(=O)N(c1c(C)cccc1C)C(C)C(=O)OC` (configuration not stated), the outcome with Phytophthora capsici [1] and in the assay with Phytophthora capsici [2] was Active.

The values above are taken from ChEMBL document CHEMBL3045555, “Structure elucidation and antifungal activity of an anthracycline antibiotic, daunomycin, isolated from Actinomadura roseola” (J Agric Food Chem, 2000).
